Source: PubChem
CHOP inhibitor: inhibitors of CHOP promoter induction, primary screen, cell-based, unfolded protein response, luciferase reporter; 3.8% of 220,000 active; CHO-K1 CHOP-promoter luciferase, tunicamycin-induced, 15-18 h; inhibition, % at 10 µM;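 active means compounds that reduced the stress-induced luciferase reporter signal by more than about 70% of percent inhibition, limit read from the data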;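 further: 0% = tunicamycin plus vehicle and 100% = wells without tunicamycin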
T cruzi inh: inhibitors of intracellular T. cruzi growth, primary screen, luminescence, NIH3T3 host cells; 1.4% of 300,000 active; T. cruzi beta-gal in NIH3T3, 90 h; inhibition, % (concentration not given with the values);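 active means mean inhibition across valid replicates above about 55%, limit read from the data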;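 further: signal also drops with host cell toxicity which is not excluded here; 0% = plate median of DMSO wells and 100% = zero luminescence signal; higher percent means less beta-gal luminescence so fewer parasites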
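Test system: β-gal T. cruzi (Tulahuen C4) inside NIH/3T3 cells / Quantity: 5,000 cells/well / Measured by: luminescence from GalScreen with 0.05% NP40, read after 60 min / Medium: DMEM plus 2% FBS / Measure: parasite load inhibition, % / Reagent: Tulahuen C4 trypomastigotes, 5000/well / Schedule: co-culture of at least 90 h after 3 h attachment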
GRIN3A LBD mod: binders of NR3A ligand-binding domain, primary screen, biophysical, differential scanning fluorimetry, uHTS; 2.5% of 340,000 active; AID 1259313, 2017; Tm shift relative to glycine control, % at 25 µM; NR3A LBD differential scanning fluorimetry, Tm shift; 0% = protein alone, 100% = glycine-bound protein;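 active means melting temperature shift of at least 10% of the positive control shift, at one fixed dose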
Beta apoptosis: inhibitors of cytokine-induced beta cell apoptosis, primary screen, luminescence. INS-1E cytokine-induced death, ATP luminescence, 48 h; percent of positive-control rescue, neutral wells zero. protection from apoptosis, % (test concentration not listed). 0.8% of 300,000 active. AID 435005, 2010;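 active means Every replicate reaches about 75%, or at least half do and their mean reaches it too, limit read from the data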;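 further: 0% = cytokine-treated negative control wells and 100% = positive control rescue; higher means more ATP so stronger rescue from cytokine killing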
PREPL inhibitor: PREPL enzyme inhibitors, primary screen, biochemical, fluorescence polarization; Prolyl endopeptidase-like (Homo sapiens), Q4J6C6; recombinant PREPL, fluorescence polarization activity-based probe; inhibition, % at 5.96 µM; 0.68% of 320,000 active; AID 2751, 2010; in the data active means inhibition above about 43%;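 further: 0% = enzyme with DMSO and 100% = wells lacking enzyme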
Target sequence (Q4J6C6 whole entry, looked up): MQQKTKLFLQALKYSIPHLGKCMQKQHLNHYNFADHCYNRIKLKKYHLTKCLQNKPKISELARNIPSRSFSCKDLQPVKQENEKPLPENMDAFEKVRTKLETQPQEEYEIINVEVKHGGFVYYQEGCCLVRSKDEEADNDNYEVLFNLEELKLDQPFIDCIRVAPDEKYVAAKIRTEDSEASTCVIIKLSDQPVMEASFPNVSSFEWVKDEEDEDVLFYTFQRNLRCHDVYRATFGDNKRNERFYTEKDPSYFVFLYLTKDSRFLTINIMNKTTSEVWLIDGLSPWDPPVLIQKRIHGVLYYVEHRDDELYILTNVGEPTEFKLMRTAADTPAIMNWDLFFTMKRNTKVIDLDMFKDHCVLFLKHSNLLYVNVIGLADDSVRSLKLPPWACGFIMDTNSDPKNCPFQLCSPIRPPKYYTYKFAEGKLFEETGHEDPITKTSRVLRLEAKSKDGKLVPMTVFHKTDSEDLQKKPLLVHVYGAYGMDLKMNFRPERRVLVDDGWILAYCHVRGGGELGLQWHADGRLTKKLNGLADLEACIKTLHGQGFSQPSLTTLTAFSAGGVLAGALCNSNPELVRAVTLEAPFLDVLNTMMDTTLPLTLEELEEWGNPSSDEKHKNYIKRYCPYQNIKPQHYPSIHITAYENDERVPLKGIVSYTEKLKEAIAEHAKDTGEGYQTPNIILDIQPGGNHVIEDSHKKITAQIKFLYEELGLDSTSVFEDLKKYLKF
CSC inhib: cancer stem cell viability inhibitors, primary screen, luminescence; cancer stem cell-like cells viability; inhibition, % at 7.5 µM; 1.1% of 300,000 active; AID 2717, 2010; in the data active means inhibition above about 75%; tested in HMLE shEcad cells
Starred values were filed as active, the others as inactive; ? = inconclusive; . = no result given. An excerpt weighted towards active compounds, which were near 6.7% of everything screened.

SMILES | CHOP inhibitor | T cruzi inh | GRIN3A LBD mod | Beta apoptosis | PREPL inhibitor | CSC inhib
CCOc1ccc(/C=C2\SC(=S)N(Nc3ccccc3)C2=O)cc1OC | 81.7* | -22.2 | -1.7 | -6.1 | -4.2 | 15.0
O=S(=O)(c1cccc(F)c1)N1CCN(Cc2cc3c(cc2Br)OCCO3)CC1 | . | . | 0.9 | 4.2 | 14.5 | .
N#CC(C(=O)Nc1cccc(Cl)c1)=C1Nc2ccccc2N1 | 53.7 | 6.5 | 10.2* | 19.5 | 13.7 | .
CCc1ccc(OCC(=O)N2CCN(c3ccccn3)CC2)c(Br)c1 | . | -7.3 | -0.3 | -8.2 | -27.4 | -2.7
COCCN1CCN(Cc2nc(Cc3ccc(OC)c(OC)c3)no2)CC1 | -14.1 | -3.8 | 0.1 | -0.6 | 14.9 | -5.5
O=C(c1ccc(Cl)cc1)C1CCCN(Cc2cnn(-c3ccccc3)c2)C1 (stereo unspecified) | 4.4 | 61.1* | -1.5 | -1.2 | -76.0 | 4.9
Cc1ccc(NC(=O)CCNS(=O)(=O)c2cccc3nonc23)cc1 | 74.9* | -1.7 | -1.7 | 3.3 | -2.8 | -0.8
COc1c(Cl)cccc1-c1cn2ccc(C)cc2n1 | -20.6 | 14.3 | 10.9* | 3.3 | -4.5 | 11.7
CCc1nc(CN2CCN(c3cc(C(F)(F)F)ccn3)CC2)c(C)[nH]1 | 3.5 | 14.2 | 1.4 | -2.4 | 9.0 | 39.2
CC(C)Cc1nnc(NC(=O)CCC(=O)N2CCN(c3ccccc3F)CC2)s1 | . | 4.4 | -2.7 | -5.5 | 38.2 | -19.5
Cc1nnc(NS(=O)(=O)c2ccc(Br)cc2)s1 | . | 2.5 | -2.8 | . | -4.7 | -10.5
COc1ccc(S(=O)(=O)N2CCCCC2)cc1NC(=O)c1cncc(Br)c1 | . | . | 4.6 | 1.8 | -0.1 | -15.9
CCn1c(=O)c([N+](=O)[O-])c(N2CCN(Cc3ccc4c(c3)OCO4)CC2)c2ccccc21 | -1.8 | 33.3 | 0.2 | 128.5* | 18.0 | -4.3
CN1CCN(c2ccc(NS(=O)(=O)c3ccc(Cl)cc3)cn2)CC1 | 2.9 | ? | -2.7 | . | 3.2 | -7.3
COCCn1c(SCC(=O)Nc2sccc2C(N)=O)nc2cc(Cl)ccc2c1=O | 41.4 | 5.1 | 37.5* | 12.4 | -14.8 | -7.9
Cc1ccc(S(=O)(=O)N(C)CC(=O)N2CCCCCC2)cc1 | . | 5.1 | -3.0 | -1.6 | 11.1 | -1.3
O=C(Nc1cccc(S(=O)(=O)N2CCOCC2)c1)C1COc2ccccc2O1 (stereo unspecified) | . | . | 2.6 | . | . | .
CCc1cc2cc(C)cc(C)c2nc1SCC(=O)N1CCCC1 | 87.2* | . | -2.3 | -6.5 | 2.4 | -2.8
O=C(NCCCSc1ccccc1)c1cc(Br)ccc1O | . | -2.7 | 5.2 | -10.1 | . | 79.5*
COc1ccc(S(=O)(=O)N(CCN2CCOCC2)Cc2cc(OC)ccc2OC)cc1 | 11.2 | 10.4 | 16.0* | 3.0 | 4.5 | -7.7
COc1cc(/C=c2\sc3nc(-c4ccncc4)nn3c2=O)ccc1OC(C)=O | 106.6* | . | . | . | . | .
COc1cc2oc3cc(C)oc(=O)c3c2cc1OC | 11.2 | -17.5 | 16.4* | -6.6 | 4.5 | 10.6
O=C(CSc1nnc(COc2ccc(F)cc2)o1)N1c2ccccc2CCc2ccccc21 | 6.4 | 56.7* | -0.5 | -2.4 | 10.2 | 27.6
O=C(NC1CC1)C1CCN(S(=O)(=O)c2ccc(Cl)c([N+](=O)[O-])c2)CC1 | . | . | 1.8 | -2.5 | 15.6 | 63.9
O=C1NC(=O)C(CC(=O)N(Cc2ccco2)C2(C(=O)NC3CCCC3)CCCCC2)N1 (stereo unspecified) | 26.7 | 3.7 | 3.5 | -0.6 | 15.8 | -2.5
SMILES | CHOP inhibitor | T cruzi inh | GRIN3A LBD mod | Beta apoptosis | PREPL inhibitor | CSC inhib
Cc1ccc(C(=O)N/N=C2\SCC(=O)N2c2cc(C)ccc2C)cc1 | 75.3* | -8.7 | 2.3 | -0.6 | -8.0 | -8.3
Cc1cc(C(=O)c2ccc(Cl)cc2)c(NC(=O)CCl)s1 | 63.1 | 14.8 | 11.6* | 21.8 | -0.3 | 9.1
CCCCCCSc1ccc(-c2nc3ccc(C)cn3c2NCc2ccccc2)cc1OC | . | 56.3* | -1.9 | 40.3 | -1.6 | 68.8
CCCc1cc(=O)oc2cc(C)cc(OC(C)C(=O)NCCCn3ccnc3)c12 (stereo unspecified) | . | 8.7 | -1.6 | -1.9 | -3.9 | -3.2
CSc1nc2ccccc2cc1/C=C(\C#N)c1cccc(C)c1 | -9.9 | 2.8 | 0.0 | 8.9 | 6.8 | -8.5
CCOC(=O)c1c(CN2CCOCC2)n(-c2ccccc2)c2cc(Br)c(OC)cc12 | 12.9 | 23.1 | 3.2 | -0.1 | -15.9 | 34.5
Cc1ccc(Cn2ccc(NC(=O)CCSc3nc(-c4ccco4)cc(C(F)(F)F)n3)n2)cc1 | 89.5* | 11.0 | -0.9 | -6.3 | -14.1 | -16.7
COc1ccc(-c2nc(-c3ccccn3)no2)cc1 | 100.7* | 11.8 | -1.4 | 89.1* | 0.4 | 87.6*
CCOc1ccc(NC(=O)N2CCC(NC(=O)C(Cc3ccccc3OC)NC(C)=O)CC2)cc1 (stereo unspecified) | . | -18.1 | -3.1 | -1.2 | -4.4 | -9.0
O=[N+]([O-])c1cc(C(F)(F)F)cc([N+](=O)[O-])c1NCCNC(=S)Nc1cccc(F)c1 | 12.2 | 21.3 | 17.1* | -0.9 | -1.1 | 12.1
Cc1nn(-c2ccccc2)c(Cl)c1/C=N/NC(=O)c1cccc(S(=O)(=O)N2CCCC2)c1 | 24.7 | 5.6 | 5.4 | 5.2 | 12.2 | 8.4
Cc1cc(C)c(NC(=S)NC(NC(=O)c2ccccc2)C(Cl)(Cl)Cl)c(C)c1 (stereo unspecified) | 68.7 | -0.6 | 5.6 | 5.9 | -14.7 | 3.9
Cc1ccc(C(=O)c2nocc2C(=O)c2cccs2)cc1 | 9.3 | 4.0 | 15.8* | -5.6 | -2.2 | -18.2
CN(C)c1ccc(N/C=C/C(=O)c2ccccc2)cc1 | 80.9* | 27.9 | -17.1 | 6.0 | 35.2 | 39.8
CC(=O)Oc1ccc(C(=O)Nc2ccc(S(=O)(=O)N3CCOCC3)cc2)cc1 | . | -6.4 | -4.6 | -11.5 | -3.8 | -1.8
Cc1ccc(NC(=O)C2CCN(S(=O)(=O)c3c(C)nn(C)c3C)CC2)c(Cl)c1 | . | -2.5 | -5.3 | 8.5 | 10.1 | -13.7
COc1ccc(NC(=O)CCCNC(=O)c2ccc(Cl)cc2)cc1OC | . | -3.9 | 0.6 | 1.3 | 0.6 | 0.6
Cc1ccc(C2=NCN(c3ccc(C(=O)O)cc3)C(=S)N2)cc1 | -33.8 | -14.2 | . | . | 2.1 | 1.3
CS(=O)(=O)NCCSCc1c(F)cccc1Cl | 32.7 | -4.0 | -0.4 | -5.0 | -8.8 | .
O=C(NCCSCc1c(F)cccc1Cl)c1ccc(CN2CCOCC2)cc1 | -23.2 | 12.2 | -3.3 | 1.7 | 10.4 | 8.2
Cc1cc(C(=O)OCC(=O)N(CC(C)C)c2c(N)n(Cc3ccccc3)c(=O)[nH]c2=O)c(C)o1 | . | 1.5 | -0.6 | 0.4 | -7.0 | -1.9
COc1ccc(NC(=O)CCCNC(=O)c2ccc(Cl)cc2)cc1S(=O)(=O)N1CCCCC1 | . | . | 12.0* | . | . | .
COc1cccc(-c2sc3ccc(OC)cc3c2-c2ccc(O)cc2)c1 | . | . | 5.9 | 3.8 | 2.1 | 129.4*
CCOC(=O)/C(C#N)=C/c1ccc(SC)cc1 | -2.8 | -17.8 | -1.1 | -5.7 | -1.8 | -4.0
CCn1c(SCC(=O)Nc2nc3ccc(OC)cc3s2)nc2c1c(=O)n(C)c(=O)n2C | 83.8* | -4.0 | 0.9 | . | 16.8 | 7.0
